Measurements reported in ChEMBL document CHEMBL4680103, “In Vitro and in Vivo Anti-Trypanosoma cruzi Activity of New Arylamine Mannich Base-Type Derivatives” (J Med Chem, 2016).
Activity calls are given as the source filed them. The calls are words filed in the database; no cut-off is given here.

Columns and labels:
Trypanosoma cruzi [1] = experiment: (§1) Antitrypanosomal activity against Trypanosoma cruzi Arequipa trypomastigotes infected in BALB/c mouse assessed as reduction in parasitemia level in brain measured during acute phase (days 0 to 40 post infection) at 100 mg/kg, po dosed on alternating days (7 to 15 days post infection) by PCR analysis; type: functional, organism-based
[2] = Genotoxicity in Salmonella typhimurium TA1537 at 0.03 to 2.25 ug/plate incubated for 48 hrs in absence of liver S9 fraction by Ames test; type: toxicity; details: salmonella enterica subsp. enterica serovar typhimurium, s9, 48 h
Outline: (§2)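 Preincubation Ames assay. […] Top agar with trace histidine/biotin (0.05 mM each) was added and poured onto glucose minimal agar. Plates were incubated 48 h at 37 °C and His+ revertants counted. DMSO was the negative control, with strain-appropriate positive controls. Technical triplicates.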

[3] = Genotoxicity in Salmonella typhimurium TA1537 at 0.03 to 2.25 ug/plate incubated for 48 hrs in presence of liver S9 fraction by Ames test; type: toxicity, subcellular; details: salmonella enterica subsp. enterica serovar typhimurium, s9, 48 h; outline: as §2
Trypanosoma cruzi [4] = experiment: Antitrypanosomal activity against Trypanosoma cruzi Arequipa amastigote forms infected in African green monkey Vero cells incubated for 72 hrs by Giemsa staining based micrscopy; type: functional, organism-based
Outline: (§3)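 Vero cells (RPMI, 10% inactivated FBS, 37 °C, 5% CO2) were seeded at 1×10^4/well on coverslips and cultured 2 days. They were infected 24 h with metacyclic forms at 10:1. After washing off free parasites, drugs were added at 0.1–100 µM for 72 h. Slides were methanol-fixed and Giemsa-stained; amastigotes were counted in 200 host cells versus untreated. IC50 was calculated.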

[5] = Genotoxicity in Salmonella typhimurium TA102 at 0.03 to 2.25 ug/plate incubated for 48 hrs in absence of liver S9 fraction by Ames test; type: toxicity; details: salmonella enterica subsp. enterica serovar typhimurium, s9, 48 h; outline: as §2
[6] = Genotoxicity in Salmonella typhimurium TA98 at 0.03 to 2.25 ug/plate incubated for 48 hrs in absence of liver S9 fraction by Ames test; type: toxicity; details: salmonella enterica subsp. enterica serovar typhimurium, s9, 48 h; outline: as §2
Trypanosoma cruzi [7] = experiment: (§4) Antitrypanosomal activity against Trypanosoma cruzi Arequipa trypomastigotes infected in BALB/c mouse assessed as reduction in parasitemia level in heart measured during acute phase (days 0 to 40 post infection) at 100 mg/kg, po dosed on alternating days (7 to 15 days post infection) by PCR analysis; type: functional, organism-based
Trypanosoma cruzi [8] = experiment: as §4, with “infection) at 50 to 100 mg/kg,” for “infection) at 100 mg/kg,”; type: functional, organism-based; details: dose 50-100 mg/kg
Trypanosoma cruzi [9] = experiment: Antitrypanosomal activity against Trypanosoma cruzi Arequipa trypomastigotes infected in BALB/c mouse assessed as reduction in splenomegaly by measuring weight percent of spleens […] at 50 mg/kg, po dosed on alternating days (7 to 15 days post infection) by PCR analysis (reference value: 1.603%); type: functional; design: scale not given: the % may be the effect or the level left
Trypanosoma cruzi [10] = experiment: Antitrypanosomal activity against Trypanosoma cruzi SN3 epimastigote forms incubated for 72 hrs by hemocytometry; type: functional, organism-based; details: SN3, 72 h
Outline: (§5)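 Epimastigotes grown in MTL medium with 10% inactivated FBS at 28 °C. Compounds were dissolved in DMSO (0.01% v/v) and added at 0.1–100 µM for 72 h. Parasites were counted in a Neubauer chamber. IC50 (50% growth inhibition) was derived by linear regression of Kc values. Values are averages of four determinations.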

Vero = experiment: Cytotoxicity in African green monkey Vero cells incubated for 72 hrs; type: cell-based; details: Chlorocebus sabaeus
Trypanosoma cruzi [11] = experiment: Antitrypanosomal activity against Trypanosoma cruzi infected in African green monkey Vero cells assessed as reduction in number of trypomastigotes measured up to 10 days by Giemsa staining based hemocytometry; type: functional; details: time day <=10
Outline: (§6)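 Vero cells infected with metacyclic forms (10:1) were exposed to one concentration per compound immediately after infection for 12 h at 37 °C, 5% CO2. After washing, cultures were kept 10 days with fresh medium every 48 h. Every 48 h, % infected cells and amastigotes per infected cell (200 Giemsa-stained cells) and medium trypomastigotes (Neubauer) were scored. Means of three experiments.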

Trypanosoma cruzi [12] = experiment: as §1, with “adipose tissue” for “brain”; type: functional, organism-based
[13] = Inhibition of Trypanosoma cruzi Arequipa Fe-SOD by NBT dye based spectrophotometry
Outline: (§7)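 Fe-SOD source: Arequipa epimastigote homogenate (STE buffer pH 7.8, sonication, centrifugation, supernatant; protein by Bradford); CuZn-SOD was commercial human erythrocyte enzyme. Activity was measured as NBT reduction by superoxide in 50 mM potassium phosphate pH 7.8, with compounds at 5 concentrations (1–100 µM). A560 was read before and after 10 min under lamp light with stirring. Three rate determinations; Newman–Keuls test.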

Trypanosoma cruzi [14] = experiment: Antitrypanosomal activity against Trypanosoma cruzi Arequipa trypomastigotes infected in BALB/c mouse assessed as parasitemia re-activation level measured during chronic phase ( day 90 post infection) at 100 mg/kg, po dosed on alternating days (7 to 15 days post infection) relative to acute phase infection (reference value: […]%); type: functional
Trypanosoma cruzi [15] = experiment: Antitrypanosomal activity against Trypanosoma cruzi infected in African green monkey Vero cells assessed as reduction in number of amastigotes per infected cell measured up to 10 days by Giemsa staining based hemocytometry; type: functional; details: time day <=10; outline: as §6
[16] = Genotoxicity in Salmonella typhimurium TA100 at 0.03 to 2.25 ug/plate incubated for 48 hrs in absence of liver S9 fraction by Ames test; type: toxicity; details: salmonella enterica subsp. enterica serovar typhimurium, s9, 48 h; outline: as §2
Trypanosoma cruzi [17] = experiment: as §1, with “esophagus” for “brain”; type: functional, organism-based
Trypanosoma cruzi [18] = experiment: Antitrypanosomal activity against Trypanosoma cruzi Arequipa epimastigote forms incubated for 72 hrs by hemocytometry; type: functional, organism-based; outline: as §5
Trypanosoma cruzi [19] = experiment: as §1, with “muscle” for “brain”; type: functional, organism-based
Trypanosoma cruzi [20] = experiment: Antitrypanosomal activity against Trypanosoma cruzi Arequipa trypomastigote froms infected in mouse blood incubated for 24 hrs by Neubauer chamber based assay; type: functional, organism-based
Outline: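 Mouse blood taken at peak parasitemia (day 7) was diluted with uninfected blood to 4×10^6 trypomastigotes/mL, then 1:2 in RPMI 1640. Drugs from DMSO stocks were added at 1, 10, 25, 50 and 100 µM and incubated 24 h at 4–8 °C. Parasites were counted in a Neubauer chamber in triplicate. IC50 was calculated versus control.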

[21] = Genotoxicity in Salmonella typhimurium TA98 at 0.03 to 2.25 ug/plate incubated for 48 hrs in presence of liver S9 fraction by Ames test; type: toxicity, subcellular; details: salmonella enterica subsp. enterica serovar typhimurium, s9, 48 h; outline: as §2
[22] = target: Superoxide dismutase [Cu-Zn] (Homo sapiens, UniProt P00441); experiment: Inhibition of human erythrocyte CuZn-SOD by NBT dye based spectrophotometry; outline: as §7
Trypanosoma cruzi [23] = experiment: Antitrypanosomal activity against Trypanosoma cruzi Tulahuen amastigote forms infected in African green monkey Vero cells incubated for 72 hrs by Giemsa staining based micrscopy; type: functional, organism-based; outline: as §3
Trypanosoma cruzi [24] = experiment: as §1, with “bone marrow” for “brain”; type: functional, organism-based
Trypanosoma cruzi [25] = experiment: Antitrypanosomal activity against Trypanosoma cruzi SN3 amastigote forms infected in African green monkey Vero cells incubated for 72 hrs by Giemsa staining based micrscopy; type: functional, organism-based; outline: as §3
[26] = Genotoxicity in Salmonella typhimurium TA1535 at 0.03 to 2.25 ug/plate incubated for 48 hrs in presence of liver S9 fraction by Ames test; type: toxicity, subcellular; details: salmonella enterica subsp. enterica serovar typhimurium, s9, 48 h; outline: as §2

Chain of Superoxide dismutase [Cu-Zn] (P00441 whole entry): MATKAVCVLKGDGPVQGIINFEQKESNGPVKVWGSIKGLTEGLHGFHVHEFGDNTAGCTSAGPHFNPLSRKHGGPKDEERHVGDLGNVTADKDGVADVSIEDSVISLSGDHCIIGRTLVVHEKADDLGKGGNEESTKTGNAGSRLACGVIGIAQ

IC50 (Trypanosoma cruzi [4])	IC50 (Trypanosoma cruzi [10])	IC50 (Trypanosoma cruzi [18])	SMILES	Activity (Trypanosoma cruzi [1])	Activity [2]	Activity [3]	Activity [5]	Activity [6]	Activity (Trypanosoma cruzi [7])	Activity (Trypanosoma cruzi [8])	Activity (Trypanosoma cruzi [9])	IC50 (Vero)	inhibition (INH) (Trypanosoma cruzi [11])	Activity (Trypanosoma cruzi [12])	IC50 [13]	Activity (Trypanosoma cruzi [14])	inhibition (INH) (Trypanosoma cruzi [15])	Activity [16]	Activity (Trypanosoma cruzi [17])	Activity (Trypanosoma cruzi [19])	further results
12.7 µM	12.3 µM	30.7 µM	O=C(CCN1CCN(c2ccc(F)cc2)CC1)c1csc2ccc(F)cc12	Active	Non-Toxic	Non-Toxic	Non-Toxic	Non-Toxic	Active	Active	1.061%	759 µM	47%	Active	16.8 µM	0%	49%	Non-Toxic	Active	Active	IC50 (Trypanosoma cruzi [20]): 0.3 µM; Activity [21]: Non-Toxic; IC50 [22]: 215 µM; IC50 (Trypanosoma cruzi [23]): 4.9 µM; Activity (Trypanosoma cruzi [24]): Active; IC50 (Trypanosoma cruzi [25]): 7.9 µM; Activity [26]: Non-Toxic
27.9 µM	10.1 µM	51.7 µM	O=C(CCN1CCN(c2ccc(C(F)(F)F)cc2)CC1)c1csc2ccc(F)cc12	Active	Non-Toxic	Non-Toxic	Non-Toxic	Non-Toxic	Active	Active	1.621%	896 µM	68%	Active	102 µM	0%	64%	Non-Toxic	Active	Active	IC50 (Trypanosoma cruzi [20]): 13.9 µM; Activity [21]: Non-Toxic; IC50 [22]: 206 µM; IC50 (Trypanosoma cruzi [23]): 25.8 µM; Activity (Trypanosoma cruzi [24]): Active; IC50 (Trypanosoma cruzi [25]): 8.7 µM; Activity [26]: Non-Toxic
